Assay results reported in article PMC10356740 (Journal of sleep research, 2023).
Where two headings read alike, the source gives them in different places.

How the values were obtained:
[1] = type: in vivo; settings: mouse, ip, 10 mg/kg
In short: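 Dosing was 10 mg/kg, s.c. or i.p. by compound, with sparse sampling of plasma and brain. Total drug measured by LC-MS/MS was multiplied by fraction unbound to give free concentrations. Fraction unbound came from 5 μM compound incubated in mouse plasma or brain homogenate by rapid equilibrium dialysis. Parameters were derived by noncompartmental analysis, with terminal half-life by best fit.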

[2] = Fraction unbound by rapid equilibrium dialysis; type: in vitro ADME; settings: mouse
[3] = tested on: narcoleptic male orexin/tTA; TetO-DTA mice; test: EEG/EMG sleep/wake and cataplexy scoring after dosing before dark onset; type: in vivo, mouse
In short: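 Crossover in telemetered male DTA mice (n = 7) given 1, 3 or 10 mg/kg s.c. or i.p., or the matching vehicle, 15 min before ZT12, ≥3 d between doses. EEG/EMG were scored for 6 h as hourly and cumulative time per state and as bouts. NREM latency ran from dosing to the first 6 consecutive NREM epochs; REM latency to the first 3 REM epochs. Analysis used 1-way ANOVA or 2-way RM ANOVA (treatment × time), with Holm-Sidak vs vehicle.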

[4] = tested on: narcoleptic male orexin/tTA; TetO-DTA mice; test: EEG spectral power analysis; type: in vivo, mouse
In short: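 Male orexin/tTA;TetO-DTA mice (n = 7) with subcutaneous EEG/EMG telemeters received vehicle or 1, 3 or 10 mg/kg (s.c. or i.p. by compound, 10 mL/kg) 15 min before light offset at ZT12. Design was repeated measures in balanced order, ≥3 d apart. Normalized EEG spectra were taken in 0.122 Hz bins and bands: delta 0.5–4, theta 4–9, alpha 9–12, beta 12–30, low gamma 30–60, high gamma 60–100 Hz. Each state needed ≥3 animals. Analysis was 2-way RM ANOVA with Holm-Sidak.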

[5] = tested on: narcoleptic male orexin/tTA; TetO-DTA mice; test: Gross motor activity, running wheel activity and subcutaneous temperature; type: in vivo, mouse
In short: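 Gross motor activity came from the implanted subcutaneous telemeter, alongside home-cage running-wheel activity and bouts and subcutaneous temperature, analysed per ZT hour after dosing. Male DTA mice (n = 7), adapted ≥2 weeks to wheels, handling and dosing, received vehicle or 1, 3 or 10 mg/kg s.c. or i.p. 15 min before ZT12 in repeated-measures order. Analysis was 2-way RM ANOVA (treatment × time) with Holm-Sidak.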

[6] = tested on: Hcrt peptide-deficient and Hcrt neuron-ablated mice; settings: ref Irukayama-Tomobe et al., 2017; cited from earlier work
[7] = tested on: Hcrt receptor-deficient mice; settings: ref Irukayama-Tomobe et al., 2017; cited from earlier work
[8] = tested on: Hcrt-deficient, Hcrt neuron-ablated and wild-type mice; settings: peripheral administration; ref Irukayama-Tomobe et al., 2017; cited from earlier work
[9] = first post-dosing hour (ZT13), 3 and 10 mg/kg i.p.

## CCNC(=O)N1CCC[C@H](NS(C)(=O)=O)[C@@H]1CO[C@H]1CC[C@@H](C(C)C)CC1 [ARN-776, (2R,3S)-N-ethyl-2-{[(cis-4-isopropylcyclohexyl)oxy]methyl}−3-[(methylsulfonyl)amino]piperidine-1-carboxamide]
[1]; brain
  Cmax: 13 ng/g
  Tmax: 10 min
  half-life: 38 min
[1]; plasma
  AUC(0-t): 191 ng·h/mL
  Cmax: 326 ng/mL
  Tmax: 10 min
  half-life: 125 min
[2]; mouse brain homogenate
  fraction unbound at 5 μM: 0.121
[2]; mouse plasma
  fraction unbound at 5 μM: 0.176
[3]; 3 mg/kg (p = 0.03) and 10 mg/kg (p = 0.002) i.p.
  Number of Wake bouts across the entire 6-h recording: significantly reduced the number of Wake bouts
[3]; 3 mg/kg i.p., p = 0.046
  Cataplexy bout duration: modest effect
[3]; 10 mg/kg i.p., post hoc p = 0.005
  Cumulative time in Wake: significant effects
[3]; 10 mg/kg i.p., post hoc p = 0.028
  Cumulative time in NREM sleep: significant effects
[3]; 10 mg/kg i.p., vs vehicle
  Latency to REM sleep: delayed REM sleep
[3]; 1–10 mg/kg i.p.
  NREM bout duration, post hoc test per dose: did not identify any specific dose
  REM bout duration, post hoc test per dose: did not identify any specific dose
  REM sleep rebound after early suppression: rebound did not reach statistical significance
[3]; all 3 doses (1, 3, 10 mg/kg i.p.)
  Percent time in Cataplexy across the 6-h recording: reduced Cataplexy across the 6-h period
[3]; all 3 doses i.p.
  Cumulative time in Cataplexy: cumulative suppression of Cataplexy
[3]; all doses i.p., 6-h recording
  Wake bout duration, treatment effect: significant treatment effects
[3]; entire 6-h recording, i.p.
  REM/NREM ratio: unchanged
[3]; first hour post-dosing, only middle and high doses i.p.
  Number of NREM bouts: reduced the number of NREM bouts
[3]; first hour, 1–10 mg/kg i.p.
  Hourly amount of NREM sleep: dose-related changes
  Hourly amount of REM sleep: dose-related changes
  Hourly amount of Wake: dose-related changes
  Number of Wake bouts: dose-related effect
  Reduction in hourly Cataplexy levels: did not reach statistical significance
[3]; first post-dosing hour (ZT13), all doses i.p.
  Wake bout duration: increased Wake bout duration
[3]; hours after the first post-dosing hour, i.p.
  Compensatory NREM sleep after increased wakefulness: no compensatory increase in NREM sleep
[3]; lower doses i.p.
  Suppression of cumulative REM sleep: limited to the first post-dosing hour
[3]; only 10 mg/kg i.p.
  Number of REM bouts: reduced the number of REM bouts
[3]; only 3 and 10 mg/kg i.p. (not 1 mg/kg), vs vehicle
  Latency to NREM sleep: delayed NREM
[3]; only the two highest concentrations i.p.
  Number of Cataplexy bouts: effective during the first and later hours
[3]; second hour, only 10 mg/kg i.p.
  Number of Wake bouts: reduced the number of Wake bouts
[4]; 10 mg/kg i.p., p = 0.04
  High gamma EEG power during Wake across the entire recording period: significantly increased high gamma
[4]; ZT13, 3 mg/kg i.p.
  Waking EEG low and high gamma power: significantly increased
[4]; ZT14, 10 mg/kg i.p.
  NREM EEG alpha and high gamma power: significant reductions
[4]; ZT15, 10 mg/kg i.p.
  NREM EEG high gamma power: reduction of high gamma continued into ZT15
[4]; first post-dosing hour, 10 mg/kg i.p.
  Waking EEG power in alpha, low gamma and high gamma: significantly increased power in all three of these bands
[5]; ZT13, 3 and 10 mg/kg i.p.
  Number of running bouts: more running bouts
[5]; ZT15, highest dose i.p.
  Gross motor activity: reduced gross motor activity
[5]; [9]
  Gross motor activity: significantly increased motor activity
  Running wheel activity: significantly increased running wheel activity
  Subcutaneous temperature (Tsc): significantly increased Tsc

## COc1ccc(-c2cccc(C(=O)N(C)C)c2)cc1S(=O)(=O)Nc1cccc(NCCNC(=O)c2ccccc2N(C)C)c1 [YNT-185]
[6]
  Sleep onset REM periods (SOREMs): reduced sleep onset REM periods (SOREMs)
[7]
  Sleep onset REM periods (SOREMs): but not in Hcrt receptor-deficient mice
[8]
  Wakefulness: promoted wakefulness
